Source: PubChem (several laboratories)
Wee1 stabilizer = Wee1 degradation inhibitors, primary screen, cell-based, HeLa, Wee1K328M-luciferase, luminescence. HeLa Luc-Wee1K328M stability; 100% = proteasome inhibitor MG132 effect. reporter increase, % at 5 µM. 220,000 tested, 1.2% active. AID 1321, 2008;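 active = activation above the mean of all tested compounds plus 3 SD, set per screening run, cut at about 8.8% in these data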;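 also: cells exposed to compound for 20 h before luminescence read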
AI-2 QS modul = Vibrio harveyi AI-2 quorum sensing modulators, primary screen, JMH597 strain, luminescence/OD600 ratio | Vibrio harveyi JMH597 AI-2 luminescence/OD600 ratio, 9 h; hits give low values; strain lacks LuxN and CqsS sensors; 0 = neutral-control median | activity change, % at 7.5 µM | 300,000 tested, 0.4% active | AID 2094, 2009; in the data active = activity change below about -75%, passing the limit was not always enough;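 also: luminescence divided by OD600 gain over 9 h not by final OD600 alone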
Runt-CBFb FRET = inhibitors of RUNX1 Runt–CBFb binding, primary screen, biochemical, FRET, Cerulean-Runt, Venus-CBFb, uHTS. Runt-related transcription factor 1 (Homo sapiens) + Core-binding factor subunit beta …. Cerulean-Runt/Venus-CBFb FRET ratio 530/480, 1 h. inhibition, % at 20 µM. 220,000 tested, 0.46% active;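 active = inhibition over about 50% at 20 µM in the single-dose screen, limit read from the data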
Target sequence (Q01196 whole entry, looked up): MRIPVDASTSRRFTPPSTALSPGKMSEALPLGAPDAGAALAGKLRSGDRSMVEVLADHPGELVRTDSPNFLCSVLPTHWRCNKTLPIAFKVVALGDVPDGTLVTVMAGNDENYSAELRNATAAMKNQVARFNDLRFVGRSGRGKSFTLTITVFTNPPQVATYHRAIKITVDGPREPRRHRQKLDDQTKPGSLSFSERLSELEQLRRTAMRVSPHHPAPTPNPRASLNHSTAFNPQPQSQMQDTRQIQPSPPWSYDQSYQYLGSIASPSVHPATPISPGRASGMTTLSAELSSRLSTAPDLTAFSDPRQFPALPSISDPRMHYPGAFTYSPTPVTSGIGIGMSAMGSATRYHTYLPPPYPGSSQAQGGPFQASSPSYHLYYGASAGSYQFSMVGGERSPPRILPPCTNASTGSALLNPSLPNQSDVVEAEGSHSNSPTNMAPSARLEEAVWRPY
Target sequence (Q13951 whole entry, looked up): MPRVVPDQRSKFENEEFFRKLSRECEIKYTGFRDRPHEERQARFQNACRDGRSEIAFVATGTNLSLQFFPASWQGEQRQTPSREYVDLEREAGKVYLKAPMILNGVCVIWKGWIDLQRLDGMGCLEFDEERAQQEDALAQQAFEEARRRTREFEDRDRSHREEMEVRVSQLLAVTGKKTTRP
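System: Cerulean-labeled Runt domain protein | Quantity: 100 nM of each labeled protein | Schedule: 1 h compound exposure, room temperature | Detection: Fluorescence energy transfer, 422 nm excitation, 530/480 nm emission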
Runt-SMMHC FRET = inhibitors of RUNX1 Runt–CBFb-SMMHC binding, primary screen, biochemical, FRET, Cerulean-Runt, Venus-CBFb-SMMHC, uHTS; inhibition, % at 20 µM; 220,000 tested, 0.74% active; AID 1434, 2008; Cerulean-Runt/Venus-CBFb-SMMHC FRET ratio 530/480, 1 h;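 active = mean inhibition across duplicate retests at 20 µM reaching about 50%, limit read from the data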;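 also: inhibitors lower the FRET ratio by blocking Runt binding to CBFb-SMMHC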
RanGTP-Imp inh = inhibitors of RanGTP-importin-beta interaction, primary screen, biochemical, FRET, CFP-Ran, YFP-importin-beta, homogeneous; cell-free CFP-Ran/YFP-importin-beta FRET ratio; AID 2216, 2009; 300,000 tested, 1.1% active; inhibition, % (concentration not given with the values);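 active = more than half of the replicate wells show a fall in the fluorescence ratio signal beyond about 16%, limit read from the data, passing the limit was not always enough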
KLK7 zymogen act = proKLK7 zymogen activators, primary screen, biochemical, fluorescence intensity; activation, % at 7 µM; purified proKLK7, EDANS-DABCYL substrate fluorescence; 100% is mature enzyme control, 0% vehicle; AID 652039, 2013; 370,000 tested, 0.9% active; Kallikrein-7 (Homo sapiens), P49862;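 active = activation above the mean of all tested compounds plus 3 SD, computed per campaign excluding outliers beyond control limits, cut at about 13% in these data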
KLK7 act conf = proKLK7 zymogen activators, confirmation, biochemical, fluorescence intensity, triplicate. shares compounds with KLK7 zymogen act. purified proKLK7, EDANS-DABCYL substrate fluorescence; scaled: vehicle 0, mature enzyme 100. activation, % at 7 µM. 3,200 tested, 68% active. AID 686949, 2013;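 active = activation, as change over the incubation, above the mean of all tested compounds plus 3 SD, cut at about 13% in these data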
EDANS-DABCYL int = EDANS-DABCYL substrate optical interference, artefact control for kallikrein-7 zymogen activator project, biochemical, fluorescence intensity, high throughput; shares compounds with KLK7 zymogen act; 3,200 tested, 80% active; AID 686952, 2013; no enzyme, 4 h; solvent 0%, active enzyme control 100%; activation, % at 7 µM;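 active = activation above the all-compound mean plus 3 SD, ignoring values outside control-based bounds, cut at about 4.8% in these data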;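 also: value is the 4 h activation minus the activation read at time zero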
EDANS interf = counter-screen for kallikrein-7 activators: EDANS-DABCYL interference, dose response. shares compounds with KLK7 zymogen act. EDANS-DABCYL peptide fluorescence interference, no enzyme. EC50, µM. 250 tested, 20% active;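 active = compounds that raise the fluorescence signal in this interference counterscreen, with EC50 at or below 10 µM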;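 also: intact quenched peptide substrate alone read at 355 nm excitation and 520 nm emission; signal is fluorescence gain from T0 to T4 after four hours at room temperature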
Numbers stand for hits; - = inactive; ? = inconclusive; . = no result given; + = active, no number. Most compounds without a hit are left out; they make up all but 2.9% or so of the library.

SMILES	Wee1 stabilizer	AI-2 QS modul	Runt-CBFb FRET	Runt-SMMHC FRET	RanGTP-Imp inh	KLK7 zymogen act	KLK7 act conf	EDANS-DABCYL int	others
COc1cccc(N2CCN(C(=O)c3ccc4ccccc4c3)CC2)c1	.	.	.	.	.	-	.	.
c1ccc(C[n+]2cccc3c4ccccc4ccc32)cc1	-	-	-	-	-	16	22	28
COc1ccccc1C1C2=C(CC(C)(C)CC2=O)N(CC(=O)O)C2=C1C(=O)CC(C)(C)C2	.	-	.	.	164	21	30	34
CC(C)Cc1cc(CN2CCC(CO)(Cc3ccccc3)CC2)[nH]n1	-	-	-	-	-	-	.	.
COc1ccc(N2c3ccccc3CN(Cc3ccccc3)CC2Cc2cc(OC)c(OC)c(OC)c2)cc1 (configuration not stated)	.	.	.	.	.	-	.	.
Cc1nnc(NC(=O)c2cc(-c3ccco3)nc3ccccc23)s1	.	-	.	.	-	24	-	9.9
CCOC(=O)C(CC(=O)c1ccccc1)CC(=O)c1ccccc1	.	-	.	.	-	-	.	.
COc1cc(C=Nn2c(-c3ccccc3F)n[nH]c2=S)ccc1OCc1ccccc1	.	.	.	.	.	-	.	.
N#Cc1ccc(Oc2ccc(S(=O)(=O)N3CCOCC3)cn2)cc1	.	-	.	.	-	-	.	.
CNc1cncc(-c2ccc(CN3CCOCC3)cc2)n1	.	.	.	.	.	82	67	78
O=C(c1nc2n(n1)C(c1ccc(Cl)cc1)C=C(c1ccccc1)N2)N1CCOCC1 (configuration not stated)	-	-	-	62	-	54	-	-
Nc1ccc(-c2nc3ccc(N)cc3o2)cc1	-	-	-	-	-	56	70	73
COC(=O)c1c(NC(=O)c2ccco2)sc2c1CCC2	-	-	-	-	-	-	.	.
N=c1c(C(=O)NCC2CCCO2)cc2c(=O)n3ccccc3nc2n1C1CCCCC1 (configuration not stated)	.	-	.	.	-	35	-	-
Cc1ccccc1OCCC(=O)Nc1ccc(S(=O)(=O)N2CCCC2)cc1	.	.	.	.	.	-	.	.
Cc1cc2nc3c(c(C(F)(F)F)n2n1)CCCC3	-	-	-	-	.	-	.	.
C=CCn1c(O)c(C=Nc2ccccc2)sc1=S	-	-	-	-	-	-	.	.
Cc1cccn2c(=O)c3cc(C(=O)NCC4CCCO4)c(=N)n(C4CCCC4)c3nc12 (configuration not stated)	.	-	.	.	187	81	-	-
COc1ccc2c(c1)c1ncn(CCN3CCNCC3)c(=O)c1n2C	-	-	-	-	-	25	18	17
CCOC(=O)C1(C)CCN1C(=O)c1ccc(F)c(Cl)c1 (configuration not stated)	.	.	.	.	.	-	.	.
CNC(=O)c1cc2c(=O)n3cccc(C)c3nc2n(C(C)C)c1=N	-	-	-	60	184	91	71	71
COc1cc(C2Nc3ccc4ccccc4c3C3=C2C(=O)CC(C)(C)C3)ccc1OC(C)C(=O)O (configuration not stated)	.	-	.	.	-	24.1	-	12.7
CCN1CCN(c2nc(Nc3ccccc3)nc(N)c2[N+](=O)[O-])CC1	-	-	-	-	?	-	.	.
COc1ccc2c(c1OC)C(=O)OC2CC(=O)c1ccc(O)cc1 (configuration not stated)	-	-	-	-	-	20	-	6.3
CSc1ccc(/C=C/C(=O)N2CCCN(C)CC2)cc1	-	-	-	-	-	17	-	5.9
SMILES	Wee1 stabilizer	AI-2 QS modul	Runt-CBFb FRET	Runt-SMMHC FRET	RanGTP-Imp inh	KLK7 zymogen act	KLK7 act conf	EDANS-DABCYL int	others
Cc1cc(=O)oc2c3c(cc(OCC(=O)N[C@@H](Cc4ccccc4)C(=O)O)c12)OC(C)(C)CC3	.	-	.	.	-	32	41	25	EDANS interf=-
Cc1cc(=O)oc(C)c1C(=O)NNC(=O)C1(C)CC1Br (configuration not stated)	-	-	-	-	-	-	.	.
C=CCn1c(=N)c(C(=O)NCCCOC)cc2c(=O)n3cccc(C)c3nc21	-	-	-	61	+	120	56	66
CCOC(=O)c1[nH]c2ccc(OC)cc2c1NC(=O)CCN1CCCC(C)C1 (configuration not stated)	-	-	-	-	-	27	-	-
CC1(C)CC(=O)C2=C(C1)c1c(ccc3ccccc13)NC2c1ccc(Br)o1 (configuration not stated)	-	-	-	-	-	-	.	.
COCCCn1c(C(=O)NC2CCCCC2C)cc2c(=O)n3cccc(C)c3nc21 (configuration not stated)	.	-	.	.	-	-	.	.
COc1ccc(NS(=O)(=O)c2cc(NC(=O)c3cccs3)ccc2N2CCCC2)cc1	-	-	-	-	-	-	.	.
O=C(COC(=O)c1ccccc1Nc1ccc(SC(F)F)cc1)NCc1ccco1	-	-	-	-	-	-	.	.
O=c1c(-c2cccs2)nc2ccccc2n1C(c1ccccn1)c1nc2ccccc2[nH]1 (configuration not stated)	.	.	.	.	.	17	-	14
CC(C)c1ccccc1OS(N)(=O)=O	.	-	.	.	-	-	.	.
NNc1nc2ccc(F)cc2s1	-	-	-	-	-	-	.	.
CCOC(=O)c1c(NC(=S)NCc2ccccc2)sc2c1CCN(C(=O)OCC)C2	-	-	-	-	-	-	.	.
O=C(O)CNS(=O)(=O)c1ccc2c3c(cccc13)C(=O)N2	.	-	.	.	-	60	73	73
O=S1(=O)CCN2C=C(Cl)C=C(Cl)C2=N1	-	-	-	-	-	25	33	29
